High-throughput results deposited in PubChem by Broad Institute.
CFTR F508del cor = CFTR F508del correction in bronchial cells | CFBE cells, YFP halide quenching; stimulated with forskolin plus potentiator P3; % fluorescence drop versus neutral controls | activity (quench increase), % at 7.58 µM | 350,000 tested, 0.36% active | AID 720511;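 active = mean added fluorescence quench of at least 8% versus neutral control, with both replicates also reaching 8%; inconclusive = only one of the mean or replicate conditions met; inactive = mean below 8% and not both replicates reaching 8%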;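 note: cells transiently co-express mutant CFTR-F508del with the halide-sensitive YFP; corrector assay measuring rescue of mutant channel to the surface after 24 h compound exposure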
DENV2 CPE = protects cells from dengue virus 2 cytopathic effect; DENV2-infected cells, cytopathic effect rescue, plate reader; CPE inhibition, % at 9.99 µM; 350,000 tested, 1.7% active; AID 651640; in the data active = CPE inhibition above about 20%, passing the limit was not always enough; inconclusive = no clear call, values can overlap the other calls; tested in BHK-21 cells;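 note: 0% = median of neutral control wells and 100% = median of positive control wells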
ERAP1 HTS inh = ERAP1 (human) enzyme inhibition; recombinant ERAP1, Leu-AMC fluorescence, 60 min; inhibition, % at 10.7 µM; Q9NZ08; 340,000 tested, 0.15% active;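 active = mean replicate inhibition of at least 30%, or all replicates individually reaching that 30% level; inactive = mean below 30% and not every replicate reaching it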;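 note: 0% = neutral control wells and 100% = L-leucinethiol positive control wells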
FGF22 binding = FGF22 (human) thermal shift binding; activity (Tm shift, normalised), % at 9.99 µM; recombinant FGF22 thermal shift, SYPRO orange fluorescence; percent of sucrose octasulfate shift, DMSO zero; 340,000 tested, 1.5% active; Q9HCT0;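 active = mean Tm shift, scaled 0 neutral to 100 positive control, at about 1.3% or above, every replicate too, limit read from the data; inconclusive = no clear call, values can overlap the other calls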
E-selectin induc = E-selectin induction on HUVECs; activation, % at 7.58 µM; HUVEC E-selectin immunofluorescence imaging; normalized: neutral wells 0, TNF-alpha wells 100; 260,000 tested, 0.37% active;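 active = mean E-selectin-positive cell signal at least 10% of the positive control, reached in at least 60% of replicates, without over 20% cell loss; inconclusive = no rule given, readout overlaps actives, possibly toxicity-flagged; inactive = the rest, including those meeting only one limit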
Target sequence (P16581 whole entry, looked up): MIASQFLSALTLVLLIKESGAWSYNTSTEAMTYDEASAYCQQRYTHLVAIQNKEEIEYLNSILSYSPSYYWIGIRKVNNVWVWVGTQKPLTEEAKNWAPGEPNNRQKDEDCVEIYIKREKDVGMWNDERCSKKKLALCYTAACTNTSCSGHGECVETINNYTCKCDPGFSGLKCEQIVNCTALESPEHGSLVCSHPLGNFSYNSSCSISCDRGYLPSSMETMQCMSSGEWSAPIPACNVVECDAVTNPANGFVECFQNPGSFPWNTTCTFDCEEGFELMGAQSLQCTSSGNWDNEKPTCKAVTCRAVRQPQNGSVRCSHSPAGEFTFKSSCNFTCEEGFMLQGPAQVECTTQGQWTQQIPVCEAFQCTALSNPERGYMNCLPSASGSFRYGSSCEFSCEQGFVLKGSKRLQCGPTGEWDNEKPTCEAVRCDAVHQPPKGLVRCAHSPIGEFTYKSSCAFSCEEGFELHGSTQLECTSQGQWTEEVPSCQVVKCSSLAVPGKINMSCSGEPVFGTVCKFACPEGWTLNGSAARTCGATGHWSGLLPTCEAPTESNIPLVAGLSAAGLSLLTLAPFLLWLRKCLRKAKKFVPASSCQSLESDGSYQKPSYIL
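assay system = HUVEC, human umbilical vein endothelial cells | input = 3,000 HUVEC seeded per well | medium = EGM-2 growth medium on 0.1% gelatin-coated wells | dosing = one compound dose added by pin transfer | signal = immunofluorescence imaging | read-out basis = % PE-positive cells | control set = TNF-alpha, DMSO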
Numbers without * were called inactive; ? = inconclusive; . = not tested or not shown. Hits are enriched below; roughly 3.7% of the tested compounds scored in any of these assays.

SMILES	CFTR F508del cor	DENV2 CPE	ERAP1 HTS inh	FGF22 binding	E-selectin induc
CCCC(=O)Nc1ccc2c(c1)OC[C@H](C)N(Cc1cccc(F)c1)C[C@H](C)[C@@H](OC)CN(C)C2=O	-1	-2	0	0	0
CN1C(=O)c2ccccc2CC12c1ccccc1C(=O)N2C (configuration not stated)	0	8	1	43*	0
Cc1nc(Nc2nc3ccccc3o2)nc(C)c1C	0	-6	-1	44*	.
O=C(NC1(Cc2ccccc2)CCN(CCc2cccs2)C1=O)c1ccccc1 (configuration not stated)	2	72*	-3	0	0
CN(C)C(=O)c1cccc(-c2ccccc2[C@@H]2[C@@H](C#N)N(C(=O)C3CC3)[C@@H]2CO)c1	1	46*	1	0	0
O=c1c2cc(Cl)ccc2nc(-c2ccc(Cl)c(Cl)c2)n1O	-1	-2	-3	0	.
CCCCNC(=O)c1onc(CSc2ccccc2C)c1C(=O)O	8.3*	.	27	0	0
Cc1cc(C)nc(-n2ncc(C#N)c2N)n1	.	2	8	0	.
CCCNC(=O)C[C@H]1C[C@H]2c3cc(NC(=O)Nc4ccccc4)ccc3O[C@H]2[C@H](CO)O1	3	-2	.	0	0
C[C@H]1CN([C@@H](C)CO)C(=O)Cc2cc(NC(=O)Nc3cccc4ccccc34)ccc2O[C@H]1CN(C)Cc1ccc(C(F)(F)F)cc1	2	33*	1	0	.
Cc1ccc(C(=O)C(C)OC(=O)Cc2c[nH]c3ccccc23)cc1 (configuration not stated)	-1	27*	1	0	.
COc1ccc(N2CCN(C(=O)Cc3csc(NC(=O)Nc4ccccc4OC)n3)CC2)cc1	-6	4	0	-1	0
Cc1cc(/C=C2/NC(=O)NC2=O)c(C)n1-c1ccc(N2CCOCC2)cc1	-4	7	0	43*	.
O=C(N/N=C/c1ccc2c(c1)OCO2)c1ccc(NC(=O)c2ccc(F)cc2)cc1	2	0	3	0	.
CO[C@H]1CN(C)C(=O)c2cc(NC(=O)c3nc4ccccc4s3)ccc2OC[C@H](C)NC[C@H]1C	-4	16	2	0	0
C[C@@H]1CN([C@@H](C)CO)C(=O)c2cc(NC(=O)CCCN(C)C)ccc2O[C@H]1CN(C)Cc1ccncc1	-1	.	.	.	0
C[C@H]1CN([C@@H](C)CO)S(=O)(=O)c2ccc(C#Cc3ccccc3)cc2O[C@H]1CN(C)CC1CC1	-1	35*	-4	0	0
C/C=C/c1ccc2c(c1)O[C@H](CN(C)Cc1cncnc1)[C@H](C)CN([C@@H](C)CO)S2(=O)=O	2	-9	-2	0	-1
Cc1ccc(S(=O)(=O)Nc2ccc3c(c2)C(=O)N([C@@H](C)CO)C[C@@H](C)[C@@H](CN(C)S(=O)(=O)c2cccs2)OCCCC[C@@H](C)O3)cc1	2	40*	1	0	4
Cc1cc(=O)oc2c(CN3CCN(CCO)CC3)c(O)ccc12	-2	10	40*	0	0
COc1ccc(-c2ccc([C@H]3[C@H]4CN(S(=O)(=O)c5cccs5)CCCCN4[C@H]3CO)cc2)cc1	1	-10	1	0	0
CCn1cc(-c2ccnc3cc(C(=O)O)nn23)c(C)n1	0	-7	7	43*	.
Cc1ccc(S(=O)(=O)Nc2ccc3c(c2)CC(=O)N([C@H](C)CO)C[C@H](C)[C@H](CN(C)Cc2ccc(Oc4ccccc4)cc2)O3)cc1	0	50*	-3	-1	0
CC(C)NC(=O)N(C)C[C@H]1OCCCC[C@H](C)Oc2ccc(NS(=O)(=O)c3ccccc3)cc2C(=O)N([C@@H](C)CO)C[C@@H]1C	-2	-2	0	0	0
O=C(Cn1cc(C(F)(F)F)ccc1=O)Nc1ccc2c(c1)OCO2	7	-4	0	43*	0
SMILES	CFTR F508del cor	DENV2 CPE	ERAP1 HTS inh	FGF22 binding	E-selectin induc
COc1ccccc1CCc1nnc(CCC(=O)NCCOc2cccnc2)o1	4	2	0	44*	.
C[N+]1(C2CCC3CCCC2C3O)CCCCC1 (configuration not stated)	2	.	46*	0	.
COCC(=O)N(C)C[C@H]1Oc2cc(C#CCN(C)C)ccc2S(=O)(=O)N([C@H](C)CO)C[C@@H]1C	4	-1	-4	0	0
O=C(Nc1ccc(Br)cc1F)C1CCCN(S(=O)(=O)c2cnc[nH]2)C1 (configuration not stated)	-1	-3	-1	2.0*	.
O=C(C1CCN(c2nnc(-n3cccc3)s2)CC1)N1CCCCC1	0	-4	2	0	.
Cc1ccc(NC(=O)CN2CCC(NC(=O)c3cccc(F)c3)CC2)cc1C	-1	34*	-1	0	.
C[C@H]1CCCCO[C@H](CN(C)C(=O)NC2CCCCC2)[C@@H](C)CN([C@@H](C)CO)C(=O)c2cc(NC(=O)Nc3ccccc3)ccc2O1	-1	27*	0	0	0
C#CCC(NC(=O)c1ccc(C#N)cc1)C(=O)NCCC (configuration not stated)	5	-7	.	0	0
COc1ccc(NC(=O)Nc2cccc3c2O[C@@H](CN(C)C(=O)Nc2ccccc2)[C@H](C)CN([C@@H](C)CO)C3=O)cc1	0	-10	0	0	0
CN1CCCN=C1/C=C/c1cccs1	-1	74*	2	0	-1
Cc1cc(NC(=S)N(Cc2cccc(Br)c2)CC2CCC(C(=O)O)CC2)ccc1Cl (configuration not stated)	0	6	.	0	3
CC(=O)c1ccc(Nc2cc(C)nc3c(C)cc(C)cc23)cc1	17*	3	11	0	.
